Here are results for eleven compounds from ChEMBL document CHEMBL2074545, “Transport of bile acids, sulfated steroids, estradiol 17-beta-D-glucuronide, and leukotriene C4 by human multidrug resistance protein 8 (ABCC11)” (Mol Pharmacol, 2004).

Usually Km stands for the substrate concentration at which the rate is half of its maximum.

Series [1] addresses ATP-binding cassette sub-family C member 11 (Homo sapiens) (UniProt Q96J66). Kind of series: TP_TRANSPORTER: inhibition of Estradiol-17beta-D-glucuronide uptake by cGMP at a concentration of 10 uM in membrane vesicle from MRP8-expressing LLC-PK1 cells. The class given is functional, cell membranes. Further details: scale not given: the % may be the effect or the level left. The method in brief:
(§1)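 Vesicles (10 µg) from LLC-PK1-MRP8-3 cells incubated 10 min at 37°C with 1 µM [3H]E217βG plus modulator, in 0.25 M sucrose, 10 mM Tris-HCl pH 7.4, 10 mM MgCl2, creatine phosphate/creatine kinase, with 4 mM ATP or 4 mM AMP. Rapid filtration, scintillation counting. ATP-dependent uptake (ATP minus AMP) expressed as % of modulator-free uptake. At least three measurements, each in duplicate.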

Series [2] has the same target. Kind of series: TP_TRANSPORTER: inhibition of Estradiol-17beta-D-glucuronide uptake by Probenecid at a concentration of 10 uM in membrane vesicle from MRP8-expressing LLC-PK1 cells. The class given is functional, cell membranes. Further details: scale not given: the % may be the effect or the level left. The method in brief:
as §1

Series [3] has the same target. Briefly: TP_TRANSPORTER: inhibition of Estradiol-17beta-D-glucuronide uptake by Glycocholate at a concentration of 10 uM in membrane vesicle from MRP8-expressing LLC-PK1 cells. Type of series: functional, cell membranes. Further details: scale not given: the % may be the effect or the level left. The method in brief:
as §1

For series [4] the target is unchanged. Briefly: TP_TRANSPORTER: inhibition of Estradiol-17beta-D-glucuronide uptake by MK-571 at a concentration of 10 uM in membrane vesicle from MRP8-expressing LLC-PK1 cells. The class given is functional, cell membranes. Further details: scale not given: the % may be the effect or the level left. The method in brief:
as §1

The target is the same in series [5]. Briefly: TP_TRANSPORTER: inhibition of Estradiol-17beta-D-glucuronide uptake by Dehydroepiandrosterone-3-sulfate at a concentration of 10 uM in membrane vesicle from MRP8-expressing LLC-PK1 cells. The class given is functional, cell membranes. Also noted: scale not given: the % may be the effect or the level left. The gist of the method: as §1
The target is the same in series [6]. Briefly: TP_TRANSPORTER: inhibition of Estradiol-17beta-D-glucuronide uptake by Glycolithocholate at a concentration of 10 uM in membrane vesicle from MRP8-expressing LLC-PK1 cells. Type of series: functional, cell membranes. Also noted: scale not given: the % may be the effect or the level left. The gist of the method:
as §1

Series [7] has the same target. Briefly: TP_TRANSPORTER: inhibition of Estradiol-17beta-D-glucuronide uptake by Indomethacin at a concentration of 10 uM in membrane vesicle from MRP8-expressing LLC-PK1 cells. Type of series: functional, cell membranes. Further details: scale not given: the % may be the effect or the level left. The gist of the method: as §1
Series [8] has the same target. Briefly: TP_TRANSPORTER: inhibition of Estradiol-17beta-D-glucuronide uptake by Leukotrien C4 at a concentration of 1 uM in membrane vesicle from MRP8-expressing LLC-PK1 cells. The class given is functional, cell membranes. Also noted: scale not given: the % may be the effect or the level left. The gist of the method: as §1
For series [9], the system named is CN(Cc1cnc2nc(N)nc(N)c2n1)c1ccc(C(=O)N[C@@H](CCC(=O)O)C(=O)O)cc1. Conditions: LLC-PK1; Membrane vesicle.
Series [10] has as its system C[C@]12CC[C@@H]3c4ccc(O)cc4CC[C@H]3[C@@H]1CC[C@@H]2O[C@@H]1O[C@H](C(=O)O)[C@@H](O)[C@H](O)[C@H]1O. As to conditions: LLC-PK1; Membrane vesicle.
The subject of series [11] is C[C@]12CC[C@H](OS(=O)(=O)O)CC1=CC[C@@H]1[C@@H]2CC[C@]2(C)C(=O)CC[C@@H]12. As to conditions: LLC-PK1; Membrane vesicle.
The target in series [12] is ATP-binding cassette sub-family C member 11 (Homo sapiens) (UniProt Q96J66). Kind of series: TP_TRANSPORTER: inhibition of Estradiol-17beta-D-glucuronide uptake by 2,4-dinitrophenyl-S-glutathione at a concentration of 10 uM in membrane vesicle from MRP8-expressing LLC-PK1 cells. Further details: scale not given: the % may be the effect or the level left. Type of series: functional, cell membranes. The gist of the method: as §1
Chain of ATP-binding cassette sub-family C member 11 (Homo sapiens) (Q96J66 whole entry): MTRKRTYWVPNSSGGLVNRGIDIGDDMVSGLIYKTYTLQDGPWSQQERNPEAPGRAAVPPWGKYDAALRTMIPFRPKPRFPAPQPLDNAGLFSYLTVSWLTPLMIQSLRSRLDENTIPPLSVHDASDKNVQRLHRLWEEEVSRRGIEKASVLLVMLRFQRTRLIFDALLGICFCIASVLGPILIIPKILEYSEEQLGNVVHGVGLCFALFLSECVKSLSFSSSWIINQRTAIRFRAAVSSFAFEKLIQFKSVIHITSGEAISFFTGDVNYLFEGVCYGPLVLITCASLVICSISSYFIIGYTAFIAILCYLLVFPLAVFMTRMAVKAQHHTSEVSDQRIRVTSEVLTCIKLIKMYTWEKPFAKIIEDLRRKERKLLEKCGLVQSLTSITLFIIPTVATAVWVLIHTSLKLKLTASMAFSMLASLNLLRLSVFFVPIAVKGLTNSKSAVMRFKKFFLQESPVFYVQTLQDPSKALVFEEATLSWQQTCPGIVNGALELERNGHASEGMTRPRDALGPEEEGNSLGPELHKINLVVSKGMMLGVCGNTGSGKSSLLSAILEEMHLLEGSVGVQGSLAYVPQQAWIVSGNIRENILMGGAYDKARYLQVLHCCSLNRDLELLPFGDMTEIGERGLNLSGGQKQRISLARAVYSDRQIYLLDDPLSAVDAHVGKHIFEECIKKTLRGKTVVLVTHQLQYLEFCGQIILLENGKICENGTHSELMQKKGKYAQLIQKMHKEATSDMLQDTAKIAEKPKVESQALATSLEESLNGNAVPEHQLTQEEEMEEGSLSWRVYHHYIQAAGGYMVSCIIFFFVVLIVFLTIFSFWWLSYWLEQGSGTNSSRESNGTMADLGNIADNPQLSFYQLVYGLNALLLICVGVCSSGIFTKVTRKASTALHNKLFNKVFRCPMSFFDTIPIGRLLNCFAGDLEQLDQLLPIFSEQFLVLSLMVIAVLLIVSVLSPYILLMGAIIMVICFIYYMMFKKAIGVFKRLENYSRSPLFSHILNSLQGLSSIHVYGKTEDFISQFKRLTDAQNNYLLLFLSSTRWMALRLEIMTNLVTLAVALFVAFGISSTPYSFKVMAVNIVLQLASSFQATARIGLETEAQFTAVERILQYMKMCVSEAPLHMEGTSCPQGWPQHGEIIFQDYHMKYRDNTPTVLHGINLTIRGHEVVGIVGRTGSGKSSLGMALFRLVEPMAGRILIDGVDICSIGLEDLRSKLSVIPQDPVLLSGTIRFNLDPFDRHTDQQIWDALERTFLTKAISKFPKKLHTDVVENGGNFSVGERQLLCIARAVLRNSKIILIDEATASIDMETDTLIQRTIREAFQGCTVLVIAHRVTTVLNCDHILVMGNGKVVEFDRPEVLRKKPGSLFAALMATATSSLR

Series [13] shares this target. Briefly: TP_TRANSPORTER: inhibition of Estradiol-17beta-D-glucuronide uptake by Sildenifil at a concentration of 10 uM in membrane vesicle from MRP8-expressing LLC-PK1 cells. Type of series: functional, cell membranes. Further details: scale not given: the % may be the effect or the level left. The gist of the method:
as §1

Chain of ATP-binding cassette sub-family C member 11 (Homo sapiens), Q96J66 (Q96J66 whole entry): as above

Consider `Nc1nc2c(ncn2[C@@H]2O[C@@H]3COP(=O)(O)O[C@H]3[C@H]2O)c(=O)[nH]1`, for which the Activity in series [1] was 73%.

For `CCCN(CCC)S(=O)(=O)c1ccc(C(=O)O)cc1`, the Activity in [2] is 76%.

Regarding `C[C@H](CCC(=O)NCC(=O)O)[C@H]1CC[C@H]2[C@@H]3[C@H](O)C[C@@H]4C[C@H](O)CC[C@]4(C)[C@H]3C[C@H](O)[C@]12C`, the Activity in [3] was 62%.

For the compound `CN(C)C(=O)CCSC(SCCC(=O)O)c1cccc(/C=C/c2ccc3ccc(Cl)cc3n2)c1` (stereo not drawn), the Activity in series [4] was 25%.

Regarding `C[C@]12CC[C@H](OS(=O)(=O)O)CC1=CC[C@@H]1[C@@H]2CC[C@]2(C)C(=O)CC[C@@H]12`, the Activity in series [5] was 196%.

`C[C@H](CCC(=O)NCC(=O)O)[C@H]1CC[C@H]2[C@@H]3CC[C@@H]4C[C@H](O)CC[C@]4(C)[C@H]3CC[C@]12C`: in series [6], the Activity was 16%.

For `COc1ccc2c(c1)c(CC(=O)O)c(C)n2C(=O)c1ccc(Cl)cc1`, in series [7], the Activity is 64%.

Consider `CCCCC/C=C\C\C=C/C=C/C=C/[C@@H](SC[C@@H](NC(=O)CC[C@H](N)C(=O)O)C(=O)NCC(=O)O)[C@@H](O)CCCC(=O)O`, for which, in [8], the Activity is 72%.

Regarding “ATP-binding cassette sub-family C member 11 (Homo sapiens), Q96J66”, the Michaelis-Menten constant (Km) in series [9] was determined as 957 µM; in [10], 62.9 µM; in series [11], 13 µM.

Regarding `N[C@@H](CCC(=O)N[C@H](CSc1ccc([N+](=O)[O-])cc1[N+](=O)[O-])C(=O)NCC(=O)O)C(=O)O`, the Activity in [12] is 17%.

As to `CCCc1nn(C)c2c(=O)[nH]c(-c3cc(S(=O)(=O)N4CCN(C)CC4)ccc3OCC)nc12`, the Activity in series [13] was 79%.
